Consider four compounds from ChEMBL document CHEMBL1141449, “Diterpenes, sesquiterpenes, and a C15-acetogenin from the marine red alga Laurencia mariannensis” (2007).

One assay has as its system Candida albicans. Briefly: Antifungal activity against Candida albicans by standard agar diffusion test. Format: functional, organism-based. In a few lines:
(§1)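 Agar diffusion assay following a cited standard method. Read-out is the diameter of the growth-inhibition zone, in mm.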
On the technique in general: Agar diffusion results depend on both activity and mobility in agar.

The next assay relates to Aspergillus niger. As to the kind of experiment: Antifungal activity against Aspergillus niger by standard agar diffusion test. Format: functional, organism-based. In a few lines:
as §1

Another assay relates to Escherichia coli. As to the kind of experiment: Antibacterial activity against Escherichia coli by standard agar diffusion test. Format: functional. In a few lines:
as §1

The subject of a further assay is Staphylococcus aureus. As to the kind of experiment: Antibacterial activity against Staphylococcus aureus by standard agar diffusion test. Format: functional. In a few lines: as §1

Molecules are shown by their SMILES. Activity calls are given as the source filed them. The rule behind the calls is not given here.

On to `C=C[C@]1(C)CC[C@H]2C(C)=CC[C@@H](C)[C@]2(C)O1`, for which the outcome in the assay with Candida albicans and in the assay with Aspergillus niger was inactive.

With `C=C1CC[C@H](Br)C(C)(C)[C@]12CC[C@@]1(C)[C@H](C2)[C@](C)(O)[C@H](O)C[C@@H]1Br`, the outcome in the assay with Candida albicans and in the assay with Aspergillus niger was inactive. The “inhibition zone (IZ)” value in the assay with Escherichia coli and with Staphylococcus aureus was 6.5 mm each time.

Turning to `CC/C(Br)=C/C=C\C1=C(Br)[C@H]2O[C@H](C=C=CBr)C[C@H]2O1` [LAURENMARIALLENE], the result in the assay on Candida albicans and in the assay on Aspergillus niger was inactive. Further, the “inhibition zone (IZ)” value in the assay on Escherichia coli is given as 7 mm.

Regarding `C=C1CC[C@H](Br)C(C)(C)[C@@]12CCC(C)=C(Cl)C2`, the result with Candida albicans and in the assay with Aspergillus niger was inactive.
